Laboratory results taken from ChEMBL document CHEMBL1148783, “Selection of a respiratory syncytial virus fusion inhibitor clinical candidate, part 1: improving the pharmacokinetic profile using the structure-property relationship” (J Med Chem, 2007).

Columns and labels:
[1] = Drug level in Sprague-Dawley rat lung after 4 hrs; type: ADME, tissue-based; settings: read-out: Drug uptake
Method in brief: (§1)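 Male Sprague-Dawley rats (250-300 g) were given a 10 min tail-vein infusion at a final dose of 1 mg/kg. Three rats per time point were killed at 4, 24, 96 and 168 h. Plasma was taken from EDTA blood, and lung was homogenized 1/9 w/v in demineralized water. Samples were stored at ≤-18 °C and quantified by a qualified LC-MS/MS method.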

[2] = test system: Respiratory syncytial virus; assay: Antiviral activity against RSV in HeLaM cells; type: functional, organism-based; settings: human respiratory syncytial virus
Method in brief: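 HeLaM epithelial-like cells infected with RSV with or without a range of compound concentrations, with virus, cell and cytotoxicity controls and ribavirin as reference in each test. After one week of incubation, viability was read by MTT and spectrophotometric OD. pEC50 was calculated from the OD values.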

[3] = Cytotoxicity against HeLaM cells; type: cell-based, M-HeLa; settings: human
[4] = Half life (24 to 96 hrs) in Sprague-Dawley rat lung; type: ADME, tissue-based
Method in brief: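 Lung half-life came from IV-dosed male Sprague-Dawley rats (1 mg/kg, 10 min tail-vein infusion), with three animals per time point. Lungs were homogenized in water (1/9 w/v) and analyzed by LC-MS/MS, using the concentrations measured between 24 and 96 h post-dose.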

[5] = Drug level in Sprague-Dawley rat plasma after 4 hrs; type: ADME, cell-free; settings: read-out: Drug uptake; method in brief: as §1
[6] = Drug level in Sprague-Dawley rat plasma after 24 hrs; type: ADME, cell-free; settings: read-out: Drug uptake; method in brief: as §1
[7] = Drug level in Sprague-Dawley rat lung after 24 hrs; type: ADME, tissue-based; settings: read-out: Drug uptake; method in brief: as §1
[8] = Drug level in Sprague-Dawley rat lung after 96 hrs; type: ADME, tissue-based; settings: read-out: Drug uptake; method in brief: as §1
[9] = Drug level in Sprague-Dawley rat lung after 168 hrs; type: ADME, tissue-based; settings: read-out: Drug uptake; method in brief: as §1

Row | Compound | EC50 [2] [µM] | half-life [4] [h] | CC50 [3] [µM] | further results
1 | Cc1ccc(O)c(Cn2cnc3c(C)cccc32)n1 |  |  |  | concentration at 4 h [1]: 3.9 ng/mL
2 | Cc1ccc(O)c(Cn2c(NC3CCN(CCN4CCCC4)CC3)nc3c(C)cccc32)n1 | 0.01 | 206 | 39.8 | 
3 | CNCCCNc1nc2c(C)cc(C)cc2n1Cc1nc(C)ccc1O | 0.000631 | 93 | 50.1 | 
4 | Cc1ccc(O)c(Cn2c(NC3CCN(CCN)CC3)nc3ccccc32)n1 | 0.000316 | 211 | > 100 | 
5 | Cc1ccc(O)c(Cn2c(NC3CCN(CC(O)C(C)(C)C)CC3)nc3c(C)cccc32)n1 (stereo not drawn) | 0.794 |  | 39.8 | 
6 | CCCCNc1nc2c(C)cc(C)cc2n1Cc1nc(C)ccc1O | > 100 |  | 7.94 | 
7 | Cc1ccc(O)c(Cn2c(NC3CCN(CCC(C)C)CC3)nc3c(C)cccc32)n1 | 0.631 |  | > 100 | 
8 | CNS(=O)(=O)CCCN1CCC(Nc2nc3c(C)cccc3n2Cc2nc(C)ccc2O)CC1 | 0.0501 | 32 | 79.4 | 
9 | CC(=O)NCCNc1nc2c(C)cc(C)cc2n1Cc1nc(C)ccc1O | 5.01 |  | 12.6 | 
10 | NCCN1CCC(Nc2nc3ccccc3[nH]2)CC1 |  |  |  | concentration at 4 h [5]: 11.8 ng/mL; concentration at 24 h [6]: 6.1 ng/mL; concentration at 4 h [1]: 247 ng/mL; concentration at 24 h [7]: 295 ng/mL; concentration at 96 h [8]: 83.7 ng/mL; concentration at 168 h [9]: 37.8 ng/mL
11 | Cc1cc(C)c2nc(NCCCN3CCOCC3)n(Cc3nc(C)ccc3O)c2c1 | 0.126 | 14 | 50.1 | 
12 | Cc1cc(C)c2nc(NCCCN)n(Cc3nc(C)ccc3O)c2c1 | 0.000251 | 68 | > 100 | 
13 | Cc1ccc(O)c(Cn2c(NC3CCN(CCN4CCOCC4)CC3)nc3c(C)cccc32)n1 | 0.158 | 35 | 63.1 | 
14 | Cc1ccc(O)c(Cn2c(NC3CCN(C)CC3)nc3c(C)cccc32)n1 | 0.158 |  | 50.1 | 
15 | Cc1cc(C)c2nc(NCCCN3CCN(C)CC3)n(Cc3nc(C)ccc3O)c2c1 | 0.0251 | 80 | 50.1 | 

Continued, in another order:

Row | EC50 [2] [µM] | half-life [4] [h] | Compound | CC50 [3] [µM] | further results
16 | 0.000251 | 153 | Cc1ccc(O)c(Cn2c(NC3CCN(CCN)CC3)nc3c(C)cccc32)n1 [JNJ 2408068] | > 100 | concentration at 4 h [5]: 0.97 ng/mL; concentration at 24 h [6]: 0.33 ng/mL; concentration at 4 h [1]: 576 ng/mL; concentration at 24 h [7]: 559 ng/mL; concentration at 96 h [8]: 439 ng/mL; concentration at 168 h [9]: 387 ng/mL
17 | 0.02 | 29 | Cc1ccc(O)c(Cn2c(NC3CCN(CCO)CC3)nc3c(C)cccc32)n1 | > 100 | 
18 | 0.0126 | 57 | Cc1ccc(O)c(Cn2c(NC3CCN(CCCS(N)(=O)=O)CC3)nc3c(C)cccc32)n1 | > 100 | 
19 | 0.158 |  | Cc1ccc(O)c(Cn2c(NC3CCN(CCC(=O)O)CC3)nc3c(C)cccc32)n1 | > 100 | 
20 | > 100 |  | Cc1cc(C)c2nc(NCCc3ccccc3)n(Cc3nc(C)ccc3O)c2c1 | 6.31 | 
21 | 0.0398 | < 24 | Cc1cc(C)c2nc(NCC(O)CO)n(Cc3nc(C)ccc3O)c2c1 (stereo not drawn) | 50.1 | 
22 | > 100 |  | Cc1cc(C)c2nc(NCCNc3ccccc3)n(Cc3nc(C)ccc3O)c2c1 | 3.16 | 
23 | 0.00316 | 556 | Cc1ccc(O)c(Cn2c(NC3CCN(CC(O)CN(C)C)CC3)nc3c(C)cccc32)n1 (stereo not drawn) | > 100 | 
24 | 0.0501 | 46 | Cc1ccc(O)c(Cn2c(NC3CCN(CCC(N)=O)CC3)nc3c(C)cccc32)n1 | > 100 | 
25 | 0.158 |  | Cc1cc(C)c2nc(NCCCO)n(Cc3nc(C)ccc3O)c2c1 | 63.1 | 
